The values that follow come from publication PMC5538687 (International Journal of Nanomedicine, 2017).

Where two headings read alike, the source gives them in different places.

For one series, the target named is T1, mouse FAPα protein (Mus musculus, UniProt P97321).
T1 sequence (P97321 1-761): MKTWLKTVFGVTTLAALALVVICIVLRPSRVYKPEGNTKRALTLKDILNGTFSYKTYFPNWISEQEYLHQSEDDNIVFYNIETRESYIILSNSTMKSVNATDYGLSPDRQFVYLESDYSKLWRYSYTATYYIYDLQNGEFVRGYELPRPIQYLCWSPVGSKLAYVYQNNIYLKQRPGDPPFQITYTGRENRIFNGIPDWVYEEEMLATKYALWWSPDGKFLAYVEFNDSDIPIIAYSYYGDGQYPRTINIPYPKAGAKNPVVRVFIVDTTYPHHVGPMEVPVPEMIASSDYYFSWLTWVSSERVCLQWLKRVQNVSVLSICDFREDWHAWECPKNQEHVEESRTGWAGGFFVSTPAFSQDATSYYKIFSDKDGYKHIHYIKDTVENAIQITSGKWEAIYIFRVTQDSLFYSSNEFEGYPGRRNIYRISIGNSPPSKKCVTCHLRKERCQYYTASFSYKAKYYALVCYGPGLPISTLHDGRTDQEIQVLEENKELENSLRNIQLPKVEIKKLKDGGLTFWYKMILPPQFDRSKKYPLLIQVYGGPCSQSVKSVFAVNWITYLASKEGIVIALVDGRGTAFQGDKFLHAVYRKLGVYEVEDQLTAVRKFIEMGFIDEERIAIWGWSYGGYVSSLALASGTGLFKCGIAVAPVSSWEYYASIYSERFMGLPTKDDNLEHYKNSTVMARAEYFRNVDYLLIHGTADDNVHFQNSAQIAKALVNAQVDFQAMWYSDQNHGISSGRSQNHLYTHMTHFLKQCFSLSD
The series is described as follows: In vitro protease assay with recombinant FAPα. The series is classed as biochemical. Conditions: 37°C.

Series [1] has as its system Eca109 xenograft tumor (FAPα in tumor stroma). It counts as in vivo, BALB/c-nude mice. To be noted: for AUC of ROC curve, ESCC vs healthy mice: 1 hour urine, n=10 per group. In outline: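 BALB/c-nude mice aged 4–6 weeks were given 5×10⁶ Eca109 cells s.c. and grown 4 weeks to tumours of 100–300 mm³. Tumour-bearing and age-matched healthy mice (n=10 each) were co-injected via the tail vein with probe nanoparticles (100 μL PBS; 100 or 10 nM by peptide) plus control peptide at the same level. Urine was collected at set times, with 1 h urine used for diagnosis. It was stored at −80°C, diluted 1:10–10² in PBS/1% BSA, and run by ELISA in at least duplicate. ROC analysis was applied.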

A further series deals with Eca109 xenograft tumor. Put plainly: In vivo imaging and biodistribution. Also noted: species or system BALB/c-nude mice. To be noted: 100 μL, 100 nM by peptide, i.v.; 1 hour postinjection.

With “Bio-eGvndneeGffsar-K [5-FAM]-GPGPNQC [marker-MNPs]”, at mouse FAPα protein (marker-MNPs 10 nM by peptide, recombinant FAPα 0.1–100 pM, 1 hour, ELISA, n=3 per dose), the “Level of cleaved reporter peptides with increasing FAPα concentration” value is given as “elevated levels of cleaved reporter peptides were detected by ELISA with increasing concentration of FAPα”. Also, on mouse FAPα protein (marker-MNPs treated with 10 nM FAPα), the “Level of cleaved reporter peptides over time” value is listed as “increased over time”. Moreover, in series [1] (10 nM group), the Sensitivity came out at 90%; the Specificity is 97%; the “AUC of ROC curve, ESCC vs healthy mice” value was determined as 0.97. Further, in series [1] (100 nM group), the Sensitivity was 100%; the Specificity is 100%; the “AUC of ROC curve, ESCC vs healthy mice” value was found to be 1.0. The “Time of peak concentration of cleaved reporter peptide in urine” value in series [1] (100 nM marker-MNPs i.v., ESCC tumor mice, n=3, ELISA) is 60 min. In addition, the “Time at which urinary cleaved reporter dropped to the bottom line” value in series [1] (100 nM marker-MNPs i.v., ESCC tumor mice, postinjection) was 150 min. Moreover, in series [1] (100 nM marker-MNPs i.v., healthy mice, 0–180 min), the “Urine reporter in healthy mice” value is “not detectable”. The “Ratio of reporter to reporter control, ESCC vs healthy mice” value in series [1] (1 hour postinjection urine, P<0.0001) is on record as “significantly higher than in healthy control mice”. The “In vivo fluorescence imaging of tumor-bearing mice vs control” value in the series with Eca109 xenograft tumor is “strong fluorescent activation in the tumor region and bladder”.
